In ChEMBL document CHEMBL1127563, “Novel acyl-CoA:cholesterol acyltransferase inhibitors. Synthesis and biological activity of 3-quinolylurea derivatives” (J Med Chem, 1994):
Values joined by “and” are separate entries in the source; they are usually repeats but may differ in a detail not shown here. Equal values may be shown once.

What was measured:
[1] = target: T1, Sterol O-acyltransferase 1 (Rattus norvegicus, UniProt O70536); experiment: Inhibitory activity against acyl coenzyme A:cholesterol acyltransferase in rat microsomes; parameters: species or system Microsome
T1 sequence (O70536 whole entry): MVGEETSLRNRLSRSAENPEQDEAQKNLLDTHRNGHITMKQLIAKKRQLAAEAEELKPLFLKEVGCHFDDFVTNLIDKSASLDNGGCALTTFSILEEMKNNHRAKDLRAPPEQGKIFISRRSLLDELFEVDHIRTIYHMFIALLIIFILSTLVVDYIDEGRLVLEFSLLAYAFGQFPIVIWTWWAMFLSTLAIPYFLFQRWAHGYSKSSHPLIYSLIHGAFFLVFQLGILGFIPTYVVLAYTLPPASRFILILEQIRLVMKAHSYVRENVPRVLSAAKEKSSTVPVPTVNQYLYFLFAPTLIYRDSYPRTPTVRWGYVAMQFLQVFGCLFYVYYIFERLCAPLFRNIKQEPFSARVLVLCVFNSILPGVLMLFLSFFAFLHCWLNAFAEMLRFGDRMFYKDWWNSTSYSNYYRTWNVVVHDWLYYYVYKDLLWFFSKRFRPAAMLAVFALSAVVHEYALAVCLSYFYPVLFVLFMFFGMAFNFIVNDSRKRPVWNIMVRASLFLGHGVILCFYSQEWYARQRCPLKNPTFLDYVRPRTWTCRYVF
Method in brief: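 Rat intestinal mucosal microsomes (male Sprague–Dawley, 6 weeks), 0.2 mg protein preincubated at 37 °C for 15 min in 0.154 M phosphate buffer with fatty-acid-free BSA and compound in DMSO; cholesteryl ester formation from [1-14C]oleoyl-CoA and endogenous cholesterol by scintillation counting. IC50 from inhibition curves.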

[2] = target: T2, Sterol O-acyltransferase 1 (Rattus norvegicus) (UniProt O70536); experiment: Inhibitory activity against acyl coenzyme A:cholesterol acyltransferase at 10 e-6 M in rat microsomes; conditions: Microsome
T2 sequence (whole entry): T1 sequence (O70536 whole entry)
Method in brief: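 Intestinal mucosal microsomes from male 6-week-old Sprague–Dawley rats (100800g pellet); 0.2 mg protein preincubated 15 min at 37 °C in 0.154 M phosphate buffer with fatty-acid-free BSA, compound in DMSO added before preincubation at 1 μM final. Labeled cholesteryl ester from [1-14C]oleoyl-CoA and endogenous cholesterol, scraped and scintillation counted; % inhibition.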

Cricetinae gen. sp. [3] = experiment: Plamsa cholesterol leval was measured in hamsters at 0.0001% cholesterol diet as a dietary admixture; type: functional, organism-based
Method in brief: (§1)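 Male Golden hamsters, 10 weeks old, were fed either a stock diet or a cholesterol diet. The compound was mixed into the diet at 0.0001%, 0.0003% or 0.001% and given for 14 days. Animals were housed individually at 23 ± 1 °C and were not fasted. Blood was taken from the orbital sinus, and plasma cholesterol was measured enzymatically.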

Cricetinae gen. sp. [4] = experiment: Plamsa cholesterol leval was measured in hamsters at 0.001% cholesterol diet as a dietary admixture; type: functional, organism-based; method in brief: as §1
Cricetinae gen. sp. [5] = experiment: Plamsa cholesterol leval was measured in hamsters at 0.0003% cholesterol diet as a dietary admixture; conditions: Mesocricetus auratus

Structure (SMILES)	IC50 [1] [nM]	inhibition [2] [%]	Plasma cholesterol (Cricetinae gen. sp. [3])	Plasma cholesterol (Cricetinae gen. sp. [4])	Plasma cholesterol (Cricetinae gen. sp. [5]) [mg/dL]
CCc1ccc2ncc(NC(=O)Nc3ccc(F)cc3F)c(-c3ccccc3Cl)c2c1	14	99.2	–	–	–
CN(C(=O)Nc1cnc2ccc(Cl)cc2c1-c1ccccc1)c1ccc(F)cc1F	> 1000	9.4	–	–	–
Cc1cc(C)c2nc(C)c(NC(=O)Nc3ccc(F)cc3F)c(-c3ccccc3Cl)c2c1	–	85.4	–	–	–
Cc1ccc(-c2c(NC(=O)Nc3ccc(F)cc3F)cnc3ccc(Cl)cc23)cc1	160	87.4	–	–	–
COc1ccc(-c2c(NC(=O)Nc3ccc(F)cc3F)cnc3ccc(Cl)cc23)cc1	121	92.7	–	–	–
Cc1cc(Cl)c2ncc(NC(=O)Nc3ccc(F)cc3F)c(-c3ccccc3Cl)c2c1	8.9	97.6	–	–	–
CC(C)c1ccc2ncc(NC(=O)Nc3ccc(F)cc3F)c(-c3ccccc3Cl)c2c1	14	99.3	–	–	–
O=C(Nc1ccc(F)cc1F)Nc1cnc2ccc(Cl)cc2c1-c1ccccc1Cl	21.2	98	–	–	–
Cc1cc(C)c2ncc(NC(=O)Nc3c(C(C)C)cccc3C(C)C)c(-c3ccccc3Cl)c2c1	28	98	–	–	–
COc1ccccc1-c1c(NC(=O)Nc2ccc(F)cc2F)cnc2ccc(Cl)cc12	24	98.2	–	–	–
CCCCN(C(=O)Nc1ccc(F)cc1F)c1cnc2ccc(Cl)cc2c1-c1ccccc1	–	61.6	–	–	–
Cc1cc(C)c2ncc(NC(=O)Nc3ccc(F)cc3F)c(-c3ccccc3Cl)c2c1	9.2	98.9	–	–	–
Cc1cc2c(-c3ccccc3C)c(NC(=O)Nc3ccc(F)cc3F)cnc2cc1Cl	9.3	98.6	–	–	–
Cc1cc(C)c2ncc(NC(=O)Nc3c(F)cc(F)cc3F)c(-c3ccccc3Cl)c2c1	15	97.3	–	–	–
Cc1ccccc1-c1c(NC(=O)Nc2ccc(F)cc2F)cnc2ccc(Cl)cc12	28.7	97.2	–	–	–
Cc1cc(C)c2ncc(NC(=O)Nc3ccc(F)cc3F)c(-c3ccccc3C)c2c1	12	98.5	–	–	–
Cc1cc2ncc(NC(=O)Nc3ccc(F)cc3F)c(-c3ccccc3Cl)c2cc1C	5.8	99.6	169 mg/dL and 279 mg/dL	95 mg/dL and 213 mg/dL	245
Cc1ccc2ncc(NC(=O)Nc3ccc(F)cc3F)c(-c3ccccc3Cl)c2c1	16.8	98.5	–	–	–
O=C(Nc1ccc(F)cc1F)Nc1cnc2ccccc2c1-c1ccccc1Cl	125	91.8	–	–	–
O=C(Nc1ccc(F)cc1F)Nc1cnc2ccc(Cl)cc2c1-c1cccc(Cl)c1	90.6	88.5	–	–	–
Cc1cccc2ncc(NC(=O)Nc3ccc(F)cc3F)c(-c3ccccc3Cl)c12	149	87.3	–	–	–
O=C(Nc1ccc(F)cc1F)Nc1cnc2ccc(Cl)cc2c1-c1ccc(Cl)cc1	534	77	–	–	–
Cc1cc(Cl)cc2c(-c3ccccc3Cl)c(NC(=O)Nc3ccc(F)cc3F)cnc12	12	97.6	–	–	–
Cc1ccc2ncc(NC(=O)Nc3ccc(F)cc3F)c(-c3ccccc3C)c2c1	21.7	96.9	–	–	–

More lines, main results first:

IC50 [1] [nM]	inhibition [2] [%]	Structure (SMILES)	Plasma cholesterol (Cricetinae gen. sp. [3])	Plasma cholesterol (Cricetinae gen. sp. [4])	Plasma cholesterol (Cricetinae gen. sp. [5]) [mg/dL]
929	75	O=C(Nc1ccccc1F)Nc1cnc2ccc(Cl)cc2c1-c1ccccc1	–	–	–
1300	51.5	O=C(Nc1ccc(Cl)cc1)Nc1cnc2ccc(Cl)cc2c1-c1ccccc1	–	–	–
864	47.6	COc1ccc(NC(=O)Nc2cnc3ccc(Cl)cc3c2-c2ccccc2)c(OC)c1	–	–	–
–	87.8	CSc1ccc2ncc(NC(=O)Nc3ccc(F)cc3F)c(-c3ccccc3)c2c1	–	–	–
215	88.3	O=C(Nc1ccc(F)cc1F)Nc1cnc2ccc(Cl)cc2c1-c1ccccc1	–	–	–
–	85.5	O=C(Nc1ccc(F)cc1F)Nc1cnc2ccc(Br)cc2c1-c1ccccc1	–	–	–
–	84.5	Cc1ccc2ncc(NC(=O)Nc3ccc(F)cc3F)c(-c3ccccc3)c2c1	–	–	–
800	66.5	O=C(Nc1ccc(F)cc1)Nc1cnc2ccc(Cl)cc2c1-c1ccccc1	–	–	–
–	85.9	COc1ccc2ncc(NC(=O)Nc3ccc(F)cc3F)c(-c3ccccc3)c2c1	–	–	–
–	90.1	O=C(Nc1ccc(F)cc1F)Nc1cnc2ccc(C(F)(F)F)cc2c1-c1ccccc1	–	–	–
> 1000	5	O=C(Nc1ccccc1)Nc1cnc2ccc(Cl)cc2c1-c1ccccc1	–	–	–
–	91.6	CC(C)c1ccc2ncc(NC(=O)Nc3ccc(F)cc3F)c(-c3ccccc3)c2c1	–	–	–
